The values below come from publication PMC7881813 (The Indian Journal of Medical Research, 2020).

For orientation: pIC50 means −log10 of the IC50, conventionally taken in molar units.

The structures appear in SMILES notation. pIC50: −log10 of the molar value.

The subject of series [1] is EAC-bearing mice. Kind of series: Survivability study. The format is in vivo, mouse. The following applies: respective IC50 dosages, n=10. Put shortly: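 EAC-bearing mice (1×10⁶ cells intraperitoneally), ten per group, treated beginning 24 h after inoculation. Survival days recorded. ILS% = (T−C)/C×100, with T the survival days of treated mice and C those of untreated mice. Kaplan–Meier survival analysis.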

Series [2] concerns EAC-bearing mice. Kind of series: Haematological parameters of EAC-bearing mice. It is filed as in vivo, mouse. The following applies: for Effect on haematological counts (in words): respective IC50 dosage; for Hb / Platelets / RBC / WBC: treatment at IC50 dose, mean±SD n=6. Put shortly: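 Female Swiss albino mice (7–8 wk) inoculated intraperitoneally with 1×10⁶ EAC cells on day 0, then treated on days 1–10. After 4 h fasting, heparinised cardiac blood collected. Haemoglobin by Sahli's method; RBC, WBC and platelets on an automated haematology analyser. Mean±SD, six mice per group.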

Series [3] concerns EAC-bearing mice. As to the kind of experiment: Hepatotoxicity and kidney toxicity parameters of EAC-bearing mice. The format is in vivo, mouse. Conditions: treatment at IC50 dosage; for ALP / ALT / AST / Creatinine / Urea: EAC-bearing mice, mean±SD n=6.
The test system of series [4] is MDA-MB-231 cells. Kind of series: MTT assay for IC50 determination, MDA-MB-231. It is filed as cell-based. Conditions: Homo sapiens, MDA-MB-231, read-out: IC50 for MDA-MB-231. On the technique in general: Tetrazolium assays rely on reduction of a dye to a coloured formazan, in cell work by metabolically active cells.
Another series relates to EAC cells. As to the kind of experiment: In vivo IC50 determination in EAC cells by trypan blue dye exclusion. Conditions: Mus musculus, 24 h, read-out: IC50 (50 per cent lethality of EAC cells) in vivo.
The test system of series [5] is MCF-7 cells. As to the kind of experiment: MTT assay for IC50 determination, MCF-7. It is filed as cell-based. The following applies: Homo sapiens, MCF7, read-out: IC50 for MCF-7.
Another series concerns normal fibroblast. As to the kind of experiment: Intracellular ROS generation. The following applies: treatment with 50 μM. The format is cell-based, mouse.
Series [6] deals with EAC, MCF-7 and MDA-MB-231 cells. Kind of series: Cell cycle phase distribution by flow cytometry. The format is cell-based. The following applies: 10 days of treatment in vivo and 48 h in vitro, vs control. The gist of the method:
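EAC cells taken from mice 10 days after daily XD dosing (days 1–10 after intraperitoneal inoculation with 1×10⁶ cells), PBS-washed and haemocytometer-counted. […] Cell-cycle distribution, including SubG0, by flow cytometry. Repeated at least three times.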
Background: In flow cytometry, cells or beads pass a laser one at a time.

Series [7] deals with MDA-MB-231 cells. As to the kind of experiment: Comet assay, MDA-MB-231 cells. The format is cell-based, human. The following applies: MDA-MB-231, XD 5 μM. Put shortly:
(§1)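 Alkaline comet assay, about 10⁴ cells/slide in 1% low-melt agarose over normal agarose, capped with 0.5% low-melt agarose. Lysis overnight at 4°C (2.5 M NaCl, 100 mM Na₂-EDTA, 10 mM Tris, 1% Triton X-100, 10% DMSO, pH 10.0). Electrophoresis at pH 13.1, 30 min, 300 mA, 20 V. Tris neutralisation, ethidium bromide staining. Per cent damaged cells among 150–200 scored per slide.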

Series [8] has as its system MCF-7 cells. As to the kind of experiment: Comet assay, MCF-7 cells. The format is cell-based, human. Conditions: MCF-7, XD 1 μM. Put shortly: as §1
Another series deals with Bax:Bcl-2. As to the kind of experiment: Western blot Bax:Bcl-2 ratio. It is filed as cell-based. The following applies: EAC, MCF-7 and MDA-MB-231 cells, XD-treated vs control. Put shortly: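 Whole-cell extracts prepared from control and XD-treated EAC, MCF-7 and MDA-MB-231 cells. Bax and Bcl-2 immunoblotted and the Bax:Bcl-2 ratio calculated. EAC cells came from mice dosed on days 1–10 after intraperitoneal tumour inoculation. Repeated at least three times, mean±SD.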
Background: Immunoblotting shows a protein as a band on a membrane.

Series [9] has as its system EAC, MCF-7 and MDA-MB-231 cells. As to the kind of experiment: Intracellular ROS generation. Conditions: XD at respective IC50 (8.1, 1 and 5 μM), in vivo and in vitro, vs untreated. The format is cell-based.
Series [10] relates to liver cytosol of EAC-bearing mice. As to the kind of experiment: Antioxidative enzymes and LPO in liver cytosol of EAC-bearing mice. The format is in vivo, mouse. The gist of the method:
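Liver from female Swiss albino mice bearing intraperitoneal EAC. After 15 days of treatment: GST in liver cytosol, rise in A340 with CDNB substrate, as CDNB-GSH conjugate formed per min per mg protein. GPx in post-mitochondrial fraction, fall in A340 after H₂O₂ addition, as nmol NADPH used per min per mg protein. Mean±SD, six per group.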

In series [11] the test system is EAC, MCF-7 and MDA-MB-231 cells. Kind of series: TUNEL assay. The format is cell-based. Conditions: in vivo and in vitro models, vs control. The gist of the method:
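EAC cells recovered from the peritoneum of mice after 10 days of XD dosing, PBS-washed, smeared and fixed in 4% paraformaldehyde. MCF-7 and MDA-MB-231 cells grown on coverslips and fixed in paraformaldehyde. Fluorescein in situ cell-death (TUNEL) kit used per manufacturer; positive cells imaged by fluorescence microscopy at ×20.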

The subject of another series is normal murine fibroblast. Kind of series: MTT cytotoxicity on normal mouse fibroblast. It is filed as cell-based. Conditions: xanthones up to highest concentration, cisplatin at 20 μM, XD at 1 and 5 μM.
The test system of series [12] is EAC, MCF-7 and MDA-MB-231 cells. As to the kind of experiment: DNA fragmentation assay. The following applies: XD at respective IC50 dosage (8.1, 1 and 5 μM). It is filed as cell-based.
A further series concerns normal mice. Kind of series: Chronic toxicity study with therapeutic dosage of XD. The format is in vivo, mouse. Conditions: 8 μM, oral, 40 days, data not shown. Put shortly: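 Normal mice dosed orally with XD for 40 days; controls got 0.9% saline. After 4 h fasting, blood drawn by cardiac puncture, clotted, spun at 2000×g for 15 min, serum held at −20°C. ALT, ALP, urea and creatinine measured on an automated clinical chemistry analyser.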

In series [13] the test system is normal cells (fibroblast). Kind of series: Comet assay, normal fibroblast. It is filed as cell-based, mouse. Conditions: highest dose of 40 μM. Put shortly: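 Mouse fibroblasts treated with XD 24 h after seeding and harvested 48 h later. Alkaline comet assay: cells in low-melt agarose layers, overnight lysis at 4°C at pH 10.0, electrophoresis at pH 13.1 for 30 min (300 mA, 20 V), neutralisation, ethidium bromide stain. Fluorescence microscopy; damaged-cell per cent and tail length from 150–200 cells per slide.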

Setting [14] is: EAC-bearing mice, XD-treated 8.1 µM.

Take `N.N.[Cl][Pt][Cl]` [Cisplatin, reference compound]: the “Increase in life span of tumour-bearing mice (ILS%)” value (“Increase in life span … (ILS%)” for short) in the series with EAC-bearing mice [1] turned out to be 36.36%. Moreover, in the series on EAC-bearing mice [2], the “Effect on haematological counts (in words)” value was “lowering of RBC, Hb and platelets”; the Hb was found to be 2.1 ± 0.4 g/dL; the Platelets is on record as 200±2 10^3/µl; the RBC is given as 2.7±0.6 10^6/µl. For the same molecule, the WBC in the series on EAC-bearing mice [2] was 35.8±0.8 10^3/µl.
Take `COc1cc(O)c2c(=O)c3c(OC)c(OC)ccc3oc2c1` [XA, 1-hydroxy-3,7,8-trimethoxyxanthone]: in the series with EAC-bearing mice [3], the ALP is on record as 103±3 IU/l, the ALT is reported as 91±3 IU/l, the AST is listed as 350±1 IU/l and the Creatinine was determined as 1.7 ± 0.09 mg/dL. Also, in the series with EAC-bearing mice [3], the Urea came out at 71 ± 8 mg/dL. Besides, the pIC50 in the series with MDA-MB-231 cells [4] was 4.30. Besides, the “Increase in life span … (ILS%)” value with EAC-bearing mice [1] amounted to 45%. In addition, the pIC50 in the series with EAC cells was 4.31. The negative-log IC50 (pIC50) with MCF-7 cells [5] is 4.52. In the series with EAC-bearing mice [2], the Hb stood at 7.5 ± 0.8 g/dL, the Platelets was 456±3 10^3/µl, the RBC was 4.15±0.4 10^6/µl and the WBC is given as 30.8±0.6 10^3/µl.
In the series on EAC-bearing mice [3], `COc1cc(O)c2c(=O)c3c(O)ccc(OC)c3oc2c1` [XB, 1,8-dihydroxy-3,5-dimethoxyxanthone] came in with an ALP of 160±5 IU/l, an ALT of 93±4 IU/l, an AST of 335±8 IU/l and a Creatinine of 1.1 ± 0.09 mg/dL. In the series on EAC-bearing mice [3], this molecule returned a Urea of 67 ± 8 mg/dL. Also, the negative logarithm of the IC50 (pIC50) in the series with MDA-MB-231 cells [4] is 4.52. For the same molecule, in the series on EAC-bearing mice [1], the “Increase in life span … (ILS%)” value is 63%. Moreover, the negative logarithm of the IC50 (pIC50) in the series on EAC cells was 4.31. Besides, the pIC50 in the series on MCF-7 cells [5] is 4.60. For the same molecule, in the series with EAC-bearing mice [2], the Hb was 7.4 ± 0.5 g/dL, the Platelets is recorded as 596±4 10^3/µl, the RBC was 4.75±0.3 10^6/µl and the WBC was 24.6±0.6 10^3/µl.
For the molecule `COc1cc(O)c2c(=O)c3c(OC)ccc(OC)c3oc2c1` [XC, 1-hydroxy-3,5,8-trimethoxyxanthone], in the series with EAC-bearing mice [3], the ALP turned out to be 106±2 IU/l, the ALT amounted to 85±5 IU/l, the AST was 355±9 IU/l and the Creatinine was 1.2 ± 0.09 mg/dL. For the same molecule, the Urea with EAC-bearing mice [3] turned out to be 79 ± 8 mg/dL. Besides, the pIC50 in the series on MDA-MB-231 cells [4] is 4.60. For the same molecule, the “Increase in life span … (ILS%)” value in the series on EAC-bearing mice [1] is listed as 81%. Besides, the pIC50 in the series on EAC cells was 4.49. Also, in the series on MCF-7 cells [5], the pIC50 is 5.10. Further, in the series with EAC-bearing mice [2], the Hb stood at 7.9 ± 0.9 g/dL, the Platelets is recorded as 441±2 10^3/µl, the RBC was 5.75±0.2 10^6/µl and the WBC is listed as 27.2±0.8 10^3/µl.
Consider `COc1cc(O)c2c(=O)c3c(O)ccc(O)c3oc2c1` [XD, 1,5,8-trihydroxy-3-methoxyxanthone], for which, in the series with EAC-bearing mice [3], the ALP was 57.2±2 IU/l, the ALT is recorded as 79±2 IU/l, the AST worked out at 205±5 IU/l and the Creatinine amounted to 0.7 ± 0.09 mg/dL. Besides, in the series on EAC-bearing mice [3], the Urea was determined as 41 ± 8 mg/dL. For the same molecule, the “Liver and kidney toxicity parameters in tumour-bearing mice” value in the series with EAC-bearing mice [3] (compared to normal mice) is listed as “almost back to normal”. Besides, in the series on normal fibroblast, the “ROS generation in normal fibroblast” value is listed as “augmentation of ROS generation was not seen”. Moreover, in [6], the SubG0 population entry is given as “significantly (P<0.001) increase”. Besides, the “per cent of damaged cells (comet assay)” value in the series with MDA-MB-231 cells [7] is on record as 67 per cent. Further, in the series with MDA-MB-231 cells [4], the pIC50 is 5.30. Further, in the series on EAC-bearing mice [1], the “Increase in life span … (ILS%)” value is listed as 140%. In addition, in the series with MCF-7 cells [8], the “per cent of damaged cells (comet assay)” value is 65 per cent. Moreover, the “intracellular Bax:Bcl-2 ratio” value with Bax:Bcl-2 is reported as “significant (P<0.001) augmentation”. Besides, the pIC50 with EAC cells was 5.09. Further, the negative-log IC50 (pIC50) with MCF-7 cells [5] is 6.00. Also, the ROS level result in [9] is listed as “significantly (P<0.001) increased”. Moreover, in series [10] (Drug control group), the CAT is 0.4±0.06 units/mg, the GPx came to 8.28 ± 0.6 nmol/mg, the GSH came to 2.6 ± 0.3 nmol/mg and the GST turned out to be 8 ± 0.6 nmol/mg. In series [10] (Drug control group), this molecule gave an LPO of 1.6 ± 0.09 mol/mg and an SOD of 17±6 units/mg. For the same molecule, in series [10] (setting [14]), the GPx was 9.9 ± 2 nmol/mg, the GSH is 5.72 ± 1 nmol/mg, the GST is 15 ± 5 nmol/mg and the LPO came out at 1.8 ± 0.09 mol/mg. The molecule further gave an SOD in [10] (setting [14]) of 35±0.8 units/mg. In the series on EAC-bearing mice [2], the “Effect on haematological counts (in words)” value is “lower WBC and platelet counts back to normal level”; the Hb amounted to 10 ± 2 g/dL; the Platelets is given as 341±8 10^3/µl; the RBC is recorded as 5.05±0.5 10^6/µl. Besides, the WBC in the series with EAC-bearing mice [2] is reported as 17.2±0.2 10^3/µl. Besides, the “Apoptosis by TUNEL assay” value in series [11] is given as “significant apoptosis”. Further, the “Effect on normal murine fibroblast” value in the series with normal murine fibroblast is recorded as “without affecting the normal cells”. Besides, the DNA fragmentation entry in series [12] is reported as “smearing pattern”. Also, the “Chronic toxicity (liver and kidney toxicity parameters)” value in the series with normal mice is listed as “did not show any toxicity”. Besides, the “DNA damage in normal cells (comet assay)” value in series [13] is reported as “no DNA damage was seen in normal cells”.
